In ChEMBL document CHEMBL4350999, “Enhanced tumor retention of NTSR1-targeted agents by employing a hydrophilic cysteine cathepsin inhibitor” (Eur J Med Chem, 2019):

Legend:
[1] = Drug uptake in lung of SCID mouse xenografted with human HT-29 cells at 0.37 MBq/mouse, iv measured at 72 hrs using 177Lu labelled compound by gamma counter analysis; assay type: ADME, organism-based; conditions: in vivo
Summary of the method: (§1)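 Female SCID mice (5 weeks) bore s.c. flank xenografts of HT-29 cells (5 × 10^6 in Matrigel), used at about 80 mm3 (two weeks) and randomized. Each mouse received 10 μCi (0.37 MBq) of HPLC-purified 177Lu-conjugate via tail vein. Tissues were excised, weighed and gamma-counted, expressed as %ID/g; mean ± SD, n = 5.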

[2] = Drug uptake in pancreas of SCID mouse xenografted with human HT-29 cells at 0.37 MBq/mouse, iv measured at 24 hrs using 177Lu labelled compound by gamma counter analysis; assay type: ADME, organism-based; conditions: in vivo; summary of the method: as §1
[3] = Drug uptake in pancreas of SCID mouse xenografted with human HT-29 cells at 0.37 MBq/mouse, iv measured at 4 hrs using 177Lu labelled compound by gamma counter analysis; assay type: ADME, organism-based; conditions: in vivo; summary of the method: as §1
[4] = Drug uptake in spleen of SCID mouse xenografted with human HT-29 cells at 0.37 MBq/mouse, iv measured at 24 hrs using 177Lu labelled compound by gamma counter analysis; assay type: ADME, organism-based; conditions: in vivo
Summary of the method: (§2)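 Female SCID mice (5 weeks old) received s.c. flank HT-29 cells (5 × 10^6 in Matrigel). At ~80 mm3, two weeks later, mice were randomized and given 10 μCi (0.37 MBq) of purified 177Lu conjugate i.v. by tail vein. Mice were killed at 4, 24 or 72 h. Tissues were weighed and gamma counted as %ID/g, mean ± SD, n = 5. Tumor-to-tissue ratios were calculated.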

[5] = Drug uptake in brain of SCID mouse xenografted with human HT-29 cells at 0.37 MBq/mouse, iv measured at 4 hrs using 177Lu labelled compound by gamma counter analysis; assay type: ADME, organism-based; conditions: in vivo; summary of the method: as §1
[6] = Drug uptake in muscle of SCID mouse xenografted with human HT-29 cells at 0.37 MBq/mouse, iv measured at 72 hrs using 177Lu labelled compound by gamma counter analysis; assay type: ADME, organism-based, Muscle tissue; conditions: in vivo; summary of the method: as §1
Cathepsin B = Cathepsin B (Homo sapiens, UniProt P07858); assay: Inhibition of human liver cathepsin B assessed as second order rate constant using Z-Arg-Arg-AMC as substrate measured every 5 mins for 1 hr by fluorescence assay
Summary of the method: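 Human liver cathepsin B, 2 nM final, in 0.1 M phosphate pH 5.8 (1 mM EDTA, 2.7 mM DTT, 0.03% Brij35). Enzyme mixed with conjugate (1–500 nM final), then Z-Arg-Arg-AMC added (800 μM final); 37 °C. […] Biological triplicate.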

[7] = Drug uptake in lung of SCID mouse xenografted with human HT-29 cells at 0.37 MBq/mouse, iv measured at 24 hrs using 177Lu labelled compound by gamma counter analysis; assay type: ADME, organism-based; conditions: in vivo; summary of the method: as §1
[8] = Ratio of drug uptake in SCID mouse xenograted with human HT-29 cells assessed as tumour retention to drug uptake in large intestine of SCID mouse xenografted with human HT-29 cells measured after 4 hrs using 177Lu labelled compound; assay type: ADME, tissue-based, Tumor/Large intestine; summary of the method: as §2
[9] = Drug uptake in bone of SCID mouse xenografted with human HT-29 cells at 0.37 MBq/mouse, iv measured at 72 hrs using 177Lu labelled compound by gamma counter analysis; assay type: ADME, organism-based, Bone element; conditions: in vivo; summary of the method: as §1
[10] = Drug uptake in stomach of SCID mouse xenografted with human HT-29 cells at 0.37 MBq/mouse, iv measured at 24 hrs using 177Lu labelled compound by gamma counter analysis; assay type: ADME, organism-based; conditions: in vivo; summary of the method: as §2
[11] = Drug uptake in SCID mouse xenografted with human HT-29 cells assessed as tumour retention at 0.37 MBq/mouse, iv measured at 24 hrs using 177Lu labelled compound by gamma counter analysis; assay type: ADME, organism-based; conditions: in vivo
Summary of the method: (§3)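 Female SCID mice bearing s.c. flank HT-29 xenografts (5 × 10^6 cells in Matrigel, ~80 mm3). Given 10 μCi (0.37 MBq) 177Lu conjugate i.v. by tail vein; groups sacrificed at 4, 24, 72 h. Tissues weighed and gamma-counted as %ID/g, excretion as %ID; n = 5, mean ± SD. Blocking arms: colchicine 1 mg/kg i.p. beforehand, or D-lysine 40 mg/kg co-injected.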

[12] = 1-Octanol-PBS buffer distribution coefficient, log D of natEu labelled compound at pH 7.4 by time resolved fluorescence analysis; assay type: physicochemical
Summary of the method: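 natEu-labelled conjugate (300 μg) in 0.2 mL PBS pH 7.4 partitioned against 0.2 mL 1-octanol; 100 μL aliquots from each layer dried under vacuum and taken up in water. Time-resolved fluorescence read at 590 nm with 380 nm excitation, and LogD7.4 calculated from the two layers.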

[13] = Ratio of drug uptake in SCID mouse xenograted with human HT-29 cells assessed as tumour retention to drug uptake in kidney of SCID mouse xenografted with human HT-29 cells measured after 4 hrs using 177Lu labelled compound; assay type: ADME, tissue-based, Tumor/Kidney; summary of the method: as §2
[14] = Drug excretion in SCID mouse xenografted with human HT-29 cells at 0.37 MBq/mouse, iv measured at 24 hrs using 177Lu labelled compound by gamma counter analysis; assay type: ADME, organism-based; conditions: in vivo; summary of the method: as §3
[15] = Drug uptake in heart of SCID mouse xenografted with human HT-29 cells at 0.37 MBq/mouse, iv measured at 24 hrs using 177Lu labelled compound by gamma counter analysis; assay type: ADME, organism-based; conditions: in vivo; summary of the method: as §1
[16] = Drug uptake in stomach of SCID mouse xenografted with human HT-29 cells at 0.37 MBq/mouse, iv measured at 4 hrs using 177Lu labelled compound by gamma counter analysis; assay type: ADME, organism-based; conditions: in vivo; summary of the method: as §2
[17] = Drug excretion in SCID mouse xenografted with human HT-29 cells at 0.37 MBq/mouse, iv measured at 4 hrs using 177Lu labelled compound by gamma counter analysis; assay type: ADME, organism-based; conditions: in vivo; summary of the method: as §3
[18] = Drug uptake in blood of SCID mouse xenografted with human HT-29 cells at 0.37 MBq/mouse, iv measured at 4 hrs using 177Lu labelled compound by gamma counter analysis; assay type: ADME, organism-based; conditions: in vivo; summary of the method: as §3
[19] = Drug uptake in liver of SCID mouse xenografted with human HT-29 cells at 0.37 MBq/mouse, iv measured at 24 hrs using 177Lu labelled compound by gamma counter analysis; assay type: ADME, organism-based; conditions: in vivo; summary of the method: as §1
[20] = Drug uptake in small intestine of SCID mouse xenografted with human HT-29 cells at 0.37 MBq/mouse, iv measured at 4 hrs using 177Lu labelled compound by gamma counter analysis; assay type: ADME, organism-based; conditions: in vivo; summary of the method: as §1
[21] = Drug uptake in kidney of SCID mouse xenografted with human HT-29 cells at 0.37 MBq/mouse, iv measured at 24 hrs using 177Lu labelled compound by gamma counter analysis; assay type: ADME, organism-based; conditions: in vivo; summary of the method: as §1
[22] = Ratio of drug uptake in SCID mouse xenograted with human HT-29 cells assessed as tumour retention to drug uptake in pancreas of SCID mouse xenografted with human HT-29 cells measured after 72 hrs using 177Lu labelled compound; assay type: ADME, tissue-based, Tumor/Pancreas; summary of the method: as §2
[23] = Drug internalization in cytoplasm of human HT-29 cells within 2 hrs using Eu labelled compound by lysotracker green staining confocal microscopic analysis; assay type: ADME, subcellular; conditions: ht-29, 2 h
Summary of the method: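 HT-29 cells (1.25 × 10^5/well) incubated 2 h at 37 °C with natEu conjugate (5 μM), with or without N1 (20 μM). Lysotracker Green (100 nM) added for 1 h; cells washed, formaldehyde-fixed and imaged confocally at 405/488 nm excitation. Mean pixel intensity normalized to cell count.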

[24] = Drug uptake in brain of SCID mouse xenografted with human HT-29 cells at 0.37 MBq/mouse, iv measured at 24 hrs using 177Lu labelled compound by gamma counter analysis; assay type: ADME, organism-based; conditions: in vivo; summary of the method: as §1

Cc1cc(O)cc(C)c1C[C@H](NC(=O)[C@@H]1CCCN1C(=O)[C@H](CCCNC(=N)N)NC(=O)[C@H](CCCNC(=N)N)N(C)C(=O)[C@@H]1CCCN1C(=O)[C@H](CCCCN)NC(=O)[C@@H](CO)NC(=O)[C@@H](CO)NC(=O)[C@@H](CO)NC(=O)[C@H](Cc1cn(CCNC(=O)[C@H](CCCNC(=N)N)NC(=O)[C@H](CC(C)C)NC(=O)C2OC2C(=O)O)nn1)NC(=O)CN1CCN(CC(=O)O)CCN(CC(=O)O)CCN(CC(=O)O)CC1)C(=O)N[C@H](C(=O)N[C@@H](CC(C)C)C(=O)O)C(C)(C)C (stereo not given in full)
Drug uptake [1]: 0.3 % ID/g
Drug uptake [2]: 0.18 % ID/g
Drug uptake [3]: 0.19 % ID/g
Drug uptake [4]: 1.7 % ID/g
Drug uptake [5]: 0.01 % ID/g
Drug uptake [6]: 0.03 % ID/g
K (Cathepsin B): 67000 M⁻¹ s⁻¹
Drug uptake [7]: 0.45 % ID/g
Ratio [8]: 5.7
Drug uptake [9]: 0.6 % ID/g
Drug uptake [10]: 0.33 % ID/g
Drug uptake [11]: 6.2 % ID/g
logD [12]: -3.69
Ratio [13]: 0.1
Drug excretion [14]: 69 %ID
Drug uptake [15]: 0.08 % ID/g
Drug uptake [16]: 0.34 % ID/g
Drug excretion [17]: 70 %ID
Drug uptake [18]: 0.02 % ID/g
Drug uptake [19]: 0.73 % ID/g
Drug uptake [20]: 3.5 % ID/g
Drug uptake [21]: 80 % ID/g
Ratio [22]: 30
Drug uptake [23]: Active
Drug uptake [24]: 0.02 % ID/g
